From ChEMBL document CHEMBL3875168, “Synthesis and apoptosis inducing studies of triazole linked 3-benzylidene isatin derivatives” (Eur J Med Chem, 2016)
pIC50: −log10 of the molar value. The source made the active and inactive calls. The calls are words filed in the database; no cut-off is given here.

What was measured:
[1] = Cell cycle arrest in human DU145 cells assessed as accumulation at G0/G1 phase at 2.5 uM after 24 hrs by propidium iodide staining-based flow cytometry (reference value: 62.81%); assay type: functional; conditions: DU-145
How it was run: (§1)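 Compound given to DU145 at 2.5 and 5.0 μM for 24 h alongside untreated cells. Cells harvested, PBS-washed, fixed in ice-cold 70% ethanol, then stained 30 min at 37 °C in the dark with propidium iodide (50 μg/mL) plus RNase A (20 μg/mL) in 0.1% Triton X-100. About 10000 events per sample read by flow cytometry; a representative of three independent experiments is shown.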

[2] = Cytotoxicity against human PC3 cells assessed as cell growth inhibition after 48 hrs by MTT assay; assay type: functional, cell-based; conditions: PC-3, 48 h
How it was run: (§2)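 Cell lines (NCCS) grown in DMEM or RPMI with 10% FBS and antibiotic-antimycotic at 37 °C, 5% CO2, 90% humidity. Cells seeded at 3-5×10^3 per well, treated 48 h with serial dilutions in medium beside vehicle control. Medium replaced with MTT (0.5 mg/mL) for 4 h, absorbance read at 570 nm. IC50 taken from concentration-response curves; sunitinib served as reference.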

DU-145 [3] = test: Induction of apoptosis in human DU145 cells assessed as increase in Bax level after 48 hrs by Western blot analysis; assay type: functional, cell-based
[4] = Cell cycle arrest in human DU145 cells assessed as accumulation at G2/M phase after 24 hrs by propidium iodide staining-based flow cytometry; assay type: functional; conditions: DU-145; how it was run: as §1
DU-145 [5] = test: Induction of mitochondrial membrane potential loss in human DU145 cells after 24 hrs by flow cytometry; assay type: functional, cell-based
DU-145 [6] = test: Induction of apoptosis in human DU145 cells assessed as necrotic cells at 1.25 uM after 24 hrs by Annexin V-FITC/propidium iodide staining based flow cytometry (reference value: 2.14%); assay type: functional
DU-145 [7] = test: Induction of mitochondrial membrane potential loss in human DU145 cells at 5 uM after 24 hrs by flow cytometry (reference value: 5.39%); assay type: functional
DU-145 [8] = test: Induction of apoptosis in human DU145 cells assessed as condensation of nucleus at 2.5 to 5 uM after 48 hrs by DAPI staining based fluorescence microscopic method; assay type: functional, cell-based
How it was run: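 DU145 treated for 48 h, PBS-washed, permeabilized with 0.1% Tween 20 for 10 min and stained with 1 μM DAPI. Nuclear morphology of control and treated cells viewed by fluorescence microscopy (excitation 359 nm, emission 461 nm) at 200x.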

[9] = Cell cycle arrest in human DU145 cells assessed as accumulation at sub G1 phase at 5 uM after 24 hrs by propidium iodide staining-based flow cytometry (reference value: 0.65%); assay type: functional; conditions: DU-145; how it was run: as §1
DU-145 [10] = test: Induction of mitochondrial membrane potential loss in human DU145 cells at 2.5 uM after 24 hrs by flow cytometry (reference value: 5.39%); assay type: functional
[11] = Cytotoxicity against human HeLa cells assessed as cell growth inhibition after 48 hrs by MTT assay; assay type: functional, cell-based; how it was run: as §2
DU-145 [12] = test: Induction of apoptosis in human DU145 cells assessed as increase in necrotic cells after 24 hrs by Annexin V-FITC/propidium iodide staining based flow cytometry; assay type: functional, cell-based
[13] = Cytotoxicity against human DU145 cells assessed as cell growth inhibition after 48 hrs by MTT assay; assay type: functional, cell-based; conditions: DU-145, 48 h; how it was run: as §2
DU-145 [14] = test: Induction of morphological changes in human DU145 cells assessed as membrane blebbing at 1.25 to 5 uM after 48 hrs by acridine orange/ethidium bromide-dual staining based fluorescence microscopic method; assay type: functional, cell-based
How it was run: (§3)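 DU145 plated at 1×10^6 cells/mL, treated at several concentrations and kept 48 h at 37 °C in 5% CO2. Equal volumes of acridine orange and ethidium bromide (10 μg/mL) added, and cells imaged within 10 min by fluorescence microscopy (excitation 488 nm, emission 550 nm) at 200x.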

DU-145 [15] = test: Induction of morphological changes in human DU145 cells assessed as cell shrinkage at 1.25 to 5 uM after 48 hrs by acridine orange/ethidium bromide-dual staining based fluorescence microscopic method; assay type: functional; how it was run: as §3

With `O=C1Nc2ccc(C(c3ccccc3)c3ccccc3)cc2/C1=C/c1cccc(OCc2cn(Cc3ccccc3)nn2)c1` the Activity [1] was 14.8%, the pIC50 [2] was 4.76 and the Activity (DU-145 [3]) was “Active”. For the same compound, the Activity [4] was “Dose-dependent effect”, the Activity (DU-145 [5]) was “Dose-dependent effect” and the Activity (DU-145 [6]) was 1.82%. For the same compound, the Activity (DU-145 [7]) was 99.7%, the Activity (DU-145 [8]) was “Active” and the Activity [9] was 18.3%. For the same compound, the Activity (DU-145 [10]) was 85.24%, the pIC50 [11] was 5.37 and the Activity (DU-145 [12]) was “Dose-dependent effect”. The pIC50 [13] was 5.43, the Activity (DU-145 [14]) was “Active” and the Activity (DU-145 [15]) was “Active”.
